These results are taken from paper PMC7034990 (Science Advances, 2020).

Each structure is given as a SMILES string.

The target in one assay is T1, ENaC (Homo sapiens, UniProt P37088+P51168+P51170).
T1 sequence (P37088 1-669): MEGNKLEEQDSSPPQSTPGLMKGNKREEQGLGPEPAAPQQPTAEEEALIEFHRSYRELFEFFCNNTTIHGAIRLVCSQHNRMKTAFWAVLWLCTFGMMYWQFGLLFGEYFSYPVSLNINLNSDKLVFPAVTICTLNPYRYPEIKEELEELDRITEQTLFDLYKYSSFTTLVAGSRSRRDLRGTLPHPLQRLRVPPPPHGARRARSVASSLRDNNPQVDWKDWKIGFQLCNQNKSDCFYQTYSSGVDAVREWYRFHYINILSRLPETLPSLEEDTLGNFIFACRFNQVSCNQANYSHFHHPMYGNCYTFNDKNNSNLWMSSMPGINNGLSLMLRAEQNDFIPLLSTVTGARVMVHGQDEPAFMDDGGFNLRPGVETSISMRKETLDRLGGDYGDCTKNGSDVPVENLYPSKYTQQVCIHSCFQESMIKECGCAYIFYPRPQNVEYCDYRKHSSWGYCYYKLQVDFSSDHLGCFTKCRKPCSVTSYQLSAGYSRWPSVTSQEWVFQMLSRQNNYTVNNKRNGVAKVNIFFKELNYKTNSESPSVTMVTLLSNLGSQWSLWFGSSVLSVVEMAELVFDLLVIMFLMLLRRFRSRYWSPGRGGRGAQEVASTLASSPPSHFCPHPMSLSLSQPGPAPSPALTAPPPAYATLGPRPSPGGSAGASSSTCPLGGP
T1 sequence (P51168 1-640): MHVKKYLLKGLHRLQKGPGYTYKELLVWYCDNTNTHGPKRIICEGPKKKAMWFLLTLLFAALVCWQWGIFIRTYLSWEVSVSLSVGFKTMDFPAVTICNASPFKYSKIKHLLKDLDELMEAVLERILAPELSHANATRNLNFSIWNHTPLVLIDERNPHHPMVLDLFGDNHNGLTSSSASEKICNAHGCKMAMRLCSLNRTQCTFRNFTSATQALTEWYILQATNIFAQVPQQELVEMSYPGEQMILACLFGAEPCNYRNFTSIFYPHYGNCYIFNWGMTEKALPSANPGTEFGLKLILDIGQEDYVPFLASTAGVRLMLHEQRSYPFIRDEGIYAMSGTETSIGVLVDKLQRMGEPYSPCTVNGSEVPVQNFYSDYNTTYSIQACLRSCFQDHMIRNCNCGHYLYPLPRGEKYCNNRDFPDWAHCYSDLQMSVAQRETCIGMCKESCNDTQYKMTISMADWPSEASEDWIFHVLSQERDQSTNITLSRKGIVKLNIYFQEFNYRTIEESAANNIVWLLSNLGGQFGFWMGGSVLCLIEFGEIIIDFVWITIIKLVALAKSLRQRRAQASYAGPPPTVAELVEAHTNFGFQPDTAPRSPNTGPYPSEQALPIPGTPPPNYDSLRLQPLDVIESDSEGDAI
T1 sequence (P51170 1-649): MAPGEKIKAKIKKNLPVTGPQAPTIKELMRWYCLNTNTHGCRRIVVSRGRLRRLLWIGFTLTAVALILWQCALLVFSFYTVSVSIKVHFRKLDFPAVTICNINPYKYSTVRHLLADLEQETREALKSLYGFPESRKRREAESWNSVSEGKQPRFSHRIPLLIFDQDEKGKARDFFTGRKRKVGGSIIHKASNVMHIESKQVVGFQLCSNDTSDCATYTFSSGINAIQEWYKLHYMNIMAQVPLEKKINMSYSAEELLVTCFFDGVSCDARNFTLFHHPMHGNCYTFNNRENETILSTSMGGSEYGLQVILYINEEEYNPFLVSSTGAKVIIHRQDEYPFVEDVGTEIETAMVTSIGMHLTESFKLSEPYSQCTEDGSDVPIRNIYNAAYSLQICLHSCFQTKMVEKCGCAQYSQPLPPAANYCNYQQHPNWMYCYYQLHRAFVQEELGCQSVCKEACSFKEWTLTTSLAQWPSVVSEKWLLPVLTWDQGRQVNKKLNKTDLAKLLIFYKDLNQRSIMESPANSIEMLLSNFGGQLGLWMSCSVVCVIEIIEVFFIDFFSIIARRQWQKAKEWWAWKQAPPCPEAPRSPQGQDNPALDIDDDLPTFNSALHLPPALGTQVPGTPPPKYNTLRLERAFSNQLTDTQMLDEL
The assay is described as follows: ENaC function from the response to apical amiloride. As to conditions: amiloride 10 μM; correctors for 24 hr. Format: cell-based. The procedure, abridged: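 Primary bronchial epithelial cells came from lung-transplant bronchi and were differentiated on porous inserts, then kept 2–3 weeks under air-liquid culture. Correctors or DMSO were given in basolateral medium. Epithelia were mounted in a vertical diffusion chamber, bicarbonate saline (126 mM NaCl, 24 mM NaHCO3, 10 mM glucose) both sides, gassed 5% CO2:95% air, 37°C. Voltage was clamped and short-circuit current recorded. ENaC was blocked with amiloride (10 μM).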

In assay [1] the target is F508del-CFTR in CFBE41o− cells (Homo sapiens, UniProt P13569, DEL508-508). The assay is described as follows: Thermoaggregation assay of mutant CFTR in cell lysates. The format is cell-based. As to conditions: lysates heat-denatured at 28° to 70°C; ARN23765 1 nM, VX-809 1 μM. An outline of the steps:
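F508del-CFTR CFBE41o− cells were treated 24 h; wild-type CFTR CFBE41o− cells were run in parallel. Confluent cells received cycloheximide (150 μg/ml) for 2 h, were lysed in RIPA on ice and cleared at 15,000g, 10 min, 4°C. Lysate (50 μg) was heated 15 min at 28–70°C. Aggregates were removed at 15,000g, 15 min, 4°C; soluble CFTR was immunoblotted and normalised to HSP90AB1.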

For assay [2], the system named is F508del-CFTR CFBE41o− cells. Put plainly: Western blot of F508del-CFTR maturation in CFBE41o− cells. Format: cell-based. As to conditions: 24 hours. The procedure, abridged: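 Confluent CFBE41o− cells expressing F508del-CFTR were treated with test compounds or DMSO. They were lysed in RIPA with protease inhibitors and cleared at 15,300g, 4°C, 10 min. Lysates were run on SDS-PAGE and immunoblotted with mouse monoclonal anti-CFTR. Immature core-glycosylated band B runs near 150 kDa. Bands were quantified as regions of interest and normalised to GAPDH.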
Background: Immunoblotting shows a protein as a band on a membrane.

Assay [3] has as its system bronchial epithelial cells (F508del/F508del, F508del/other mutation, non-CF). The assay is described as follows: TEEC/PD technique. As to conditions: for F508del-CFTR function, ∆Ieq: 10 nM. The format is cell-based, human. The procedure, abridged: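 CF and non-CF primary bronchial epithelia at air-liquid interface on 0.33-cm2 inserts were treated 24 h at 37°C, 5% CO2. Measurements used Coon's F12 with NaHCO3 replaced by 20 mM Na-Hepes (pH 7.3), after 1 h equilibration. TEER and PD were read at baseline, after apical amiloride 10 μM, forskolin 10 μM + genistein 50 μM bilateral, then apical PPQ102 30 μM, 10 min each. Ieq came from Ohm's law; ∆Ieq = change on PPQ102.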

As for `CN(C(=O)c1cccc(-n2nc(C(F)(F)F)c3c2[C@@H](Oc2ccc(C(=O)O)cc2)CCC3)c1)c1ccc2c(c1)OC(F)(F)O2` [ARN23765], the “amplitude of the response to apical amiloride, ENaC function” value at ENaC was “modestly reduced”. For the same molecule, the “resistance to thermoaggregation of mature CFTR” value in assay [1] is listed as “significantly increased the resistance to thermoaggregation of mature CFTR”. Moreover, in assay [2], the “F508del-CFTR maturation, band C” value was “at low concentrations was also observed”. Also, the “F508del-CFTR function, ∆Ieq” value was “markedly increased F508del-CFTR function, with results comparable to those of VX-809 (1 μM)” in assay [3] (cells from four patients with F508del/F508del, 24 hours); “notably effective” in assay [3] (epithelia from two patients with a single copy of F508del and a premature stop codon (R553X and G542X)). The “wild-type CFTR function, ∆Ieq” value in assay [3] (non-CF epithelia, ARN23765 10 nM, VX-809 1 μM) is on record as “elicited a significant increase of wild-type CFTR function”.
